The source of these data is ChEMBL document CHEMBL1128528, “Structure-activity relationships of unsaturated analogues of valproic acid” (J Med Chem, 1995).

Data set [1] deals with Mus musculus. As to the kind of experiment: Anticonvulsant activity against mice after intraperitoneal administration. The data set is classed as functional. As to conditions: ip. An outline of the steps: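 Mice, 6 weeks old, eight per dose, received five ip doses of the sodium salt (4 mL/kg). Pentylenetetrazole (85 mg/kg, 10 mL/kg) was given sc at 10 min and animals were watched for 30 min. Unprotected meant a 5 s clonus with loss of balance. ED50 was read from percentage protection vs log(dose). Sedation was scored from activity and muscle tone during handling.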

Data set [2] relates to Mus musculus. As to the kind of experiment: Brain concentration after 15 min of administration. The class given is functional. An outline of the steps:
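Mice (n = 5, or 4 where footnoted) were given an ED50 dose and killed at 15 min. Whole brains were homogenized in 0.32 M sucrose and stored at -78 °C. Sodium octanoate served as internal standard; samples were acidified with HCl and extracted into EtOAc. Acids were quantified as tert-butyldimethylsilyl esters by GC-MS (EI 70 eV, SIM at M+ − 57). Each sample ran in triplicate; values are mean ± SD.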

A short description of data set [3]: Partition coefficient (logP). The note with it: octanol/water. The class given is physicochemical. In outline:
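Calculated with CLOGP for the undissociated acid as 1-octanol/water partition coefficient; cis and trans isomers not distinguished.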

In the case of `O=C(O)C1=CCCC1`, it took a dose of 4.7 mmol/kg to reach the 50% effect level with Mus musculus [1] (ED50). Moreover, the C with Mus musculus [2] was determined as 500 nM/g. The logP (usually a log measure of how a compound divides between an organic and an aqueous phase) in data set [3] amounted to 1.1.
For `C/C=C\C(=C/CC)C(=O)O`, the 50% effect level in the data set on Mus musculus [1] (ED50) was put at a dose of 0.78 mmol/kg. The same compound registered a C with Mus musculus [2] of 350 nM/g. In data set [3], this compound came in with a logP of 2.22.
The corresponding values for `CC/C=C\C(=O)O` are 7 mmol/kg, 4460 nM/g and 1.22.
The corresponding values for `CC(C)=CC(=O)O` are 5.2 mmol/kg, 2710 nM/g and 1.09.
For `O=C(O)C1=CC2CCC1C2` (stereo unspecified), in that order: 2.9 mmol/kg, 2150 nM/g and 1.42.
For `CC/C=C(\CCC)C(=O)O`, it took a dose of 0.84 mmol/kg to reach the 50% effect level with Mus musculus [1] (ED50). Also, the C in the data set with Mus musculus [2] worked out at 260 nM/g. Moreover, the logP in data set [3] is 2.59.
Take `CC/C=C/C(=O)O`: the ED50 (as a rule, the dose at which the effect has come halfway, by size or by number of responders) with Mus musculus [1] is 6 mmol/kg. This compound yielded a C in the data set with Mus musculus [2] of 2220 nM/g. Besides, the logP in data set [3] worked out at 1.22.
For the compound `O=C(O)C1=CCCCC1`, the ED50 in the data set on Mus musculus [1] is 2.2 mmol/kg. In addition, the C in the data set on Mus musculus [2] amounted to 1210 nM/g. Further, the logP in data set [3] turned out to be 1.66.
For `O=C(O)C=C1CCCCCC1`, the ED50 in the data set on Mus musculus [1] amounted to 0.96 mmol/kg. In the data set on Mus musculus [2], the C stood at 159 nM/g. The logP in data set [3] is 2.84.
For the compound `CCCC(CCC)C(=O)O` [VALPROIC ACID], in the data set on Mus musculus [1], the ED50 came out at 0.83 mmol/kg. Besides, the C in the data set on Mus musculus [2] is 620 nM/g. Also, the logP in data set [3] is 2.72.
In the case of `CC/C=C(\CCCC)C(=O)O`, the ED50 with Mus musculus [1] was 0.87 mmol/kg. This compound also registered a C with Mus musculus [2] of 140 nM/g. Further, the logP in data set [3] turned out to be 3.11.
In turn, `O=C(O)C=C1CCCCC1` showed an ED50 in the data set with Mus musculus [1] of 1.4 mmol/kg. This compound yielded a C in the data set on Mus musculus [2] of 320 nM/g. The compound also showed a logP in data set [3] of 2.28.
For `O=C(O)C=C1CCCC1`, in that order: 2.3 mmol/kg, 450 nM/g and 1.72.
For `CC/C=C(\C)C(=O)O`, in the data set with Mus musculus [1], the 50% effective dose (ED50) was 4.4 mmol/kg. Further, the C with Mus musculus [2] stood at 1520 nM/g. The logP in data set [3] was 1.53.
Compound `CC/C=C(\CC)C(=O)O` showed an ED50 in the data set with Mus musculus [1] of 1.6 mmol/kg. In addition, the C with Mus musculus [2] came to 660 nM/g. Moreover, in data set [3], the logP is 2.06.
Compound `O=C(O)C=C1CCCCCCC1` registered an ED50 in the data set on Mus musculus [1] of 0.73 mmol/kg. The compound further returned a C in the data set on Mus musculus [2] of 94 nM/g. The compound further registered a lipophilicity (logP) in data set [3] of 3.4.
In the data set on Mus musculus [1], `C/C=C/C(=C\CC)C(=O)O` gave an ED50 of 1.4 mmol/kg. Also, the C in the data set on Mus musculus [2] was determined as 680 nM/g. In data set [3], the logP was 2.22.
